# Source: PubChem (The Scripps Research Institute Molecular Screening Center)
# GPR7 antagonist – GPR7 receptor antagonists, primary screen, cell-based, fluorescence, single concentration | Neuropeptides B/W receptor type 1 (Homo sapiens), P48145 | GPR7-expressing cells, fluorescence antagonist assay | inhibition, % at 4.4 µM | 1.1% of 290,000 active; in the data active means inhibition above about 16%, passing the limit was not always enough;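 further: cells stimulated with the agonist NPW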
# Target sequence (P48145 whole entry, looked up): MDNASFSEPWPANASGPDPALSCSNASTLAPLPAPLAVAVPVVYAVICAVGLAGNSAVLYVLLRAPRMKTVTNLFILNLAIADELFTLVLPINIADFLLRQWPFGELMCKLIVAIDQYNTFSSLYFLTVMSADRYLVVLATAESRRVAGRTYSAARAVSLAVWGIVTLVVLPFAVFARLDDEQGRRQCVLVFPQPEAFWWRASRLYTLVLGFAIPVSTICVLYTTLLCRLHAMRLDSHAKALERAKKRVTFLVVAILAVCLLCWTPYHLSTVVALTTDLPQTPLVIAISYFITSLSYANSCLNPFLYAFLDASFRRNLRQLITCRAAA
# OX1R antag-1 – antagonists of human orexin 1 receptor (OX1R). 1.8% of 330,000 active. Orexin/Hypocretin receptor type 1 (Homo sapiens), O43613. inhibition, % at 6.6 µM. OX1R-expressing cells, FRET antagonist read-out; in the data active means inhibition mostly above about 38%, no sharp cut-off; inactive means mostly below about 40%
# TAAR1 antag – human TAAR1 antagonists, primary screen, Fluo-8 calcium fluorescence, CHO RD-HGA16 cells. Trace amine-associated receptor 1 (Homo sapiens), Q96RJ0. antagonist. inhibition, % at 3 µM. 1.5% of 360,000 active. AID 624466, 2012;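 active means inhibition above a per-plate cutoff, the mean inhibition of test compounds on that plate plus 3 SD, cut at about 49% in these data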
# Target sequence (Q96RJ0 whole entry, looked up): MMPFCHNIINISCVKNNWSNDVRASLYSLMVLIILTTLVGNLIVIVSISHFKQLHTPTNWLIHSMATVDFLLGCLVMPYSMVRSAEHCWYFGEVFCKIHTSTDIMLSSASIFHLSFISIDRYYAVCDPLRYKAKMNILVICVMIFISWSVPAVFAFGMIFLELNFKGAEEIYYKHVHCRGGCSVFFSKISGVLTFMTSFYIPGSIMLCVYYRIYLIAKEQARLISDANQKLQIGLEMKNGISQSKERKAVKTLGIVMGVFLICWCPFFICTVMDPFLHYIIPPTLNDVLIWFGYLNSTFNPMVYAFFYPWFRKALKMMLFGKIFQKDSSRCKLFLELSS
#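 System: RD-HGA16 CHO cells with stable hTAAR1 and Gα16 | Probe or stimulus: EC80 β-phenethylamine stimulus | Dosing: 3 µM, single point | Times: Dye loading 75 min at 37 °C, then 30 min room temperature | Measured by: Fluo-8 calcium-sensitive fluorescence | Read-out basis: % inhibition of agonist calcium response | Replicates: n of 1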
# OX1R antag-2 – OX1R (HCRTR1) antagonists, primary screen, fluorescence, CHO/OX1R cells, Fluo-8 calcium, orexin A | Orexin/Hypocretin receptor type 1 (Homo sapiens), O43613 | Fluo-8 calcium fluorescence | inhibition, % at 5 µM | 0.43% of 330,000 active;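 active means inhibition above its plate's threshold, mean inhibition of all tested compounds on the plate plus 3 SD, cut at about 37% in these data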
# TAAR1 agonist – human TAAR1 agonists, primary screen, Fluo-8 calcium fluorescence, CHO RD-HGA16 cells | AID 624467, 2012 | activation, % at 3 µM | 0.99% of 360,000 active | vehicle wells 0%, saturating PEA agonist 100%;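 active means activation above the mean activation of all test compounds in the run plus 3 SD, cut at about 38% in these data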
#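 System: CHO RD-HGA16 cells carrying human TAAR1 plus Gα16; Incubation: 17-24 h seeding, 75 min 37 °C dye, 30 min RT; Measured by: Fluo-8 fluorescence, 5 s baseline then 140 s kinetic read; Control set: DMSO and PEA EC100; Replication: single well for each compound.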
# CHO parental Ca – ATP-evoked calcium signal inhibitors, parental CHO, primary screen, counter-screen for OX1R antagonist project, cell-based, fluorescence, Fluo-8 calcium dye. parental CHO-K1, ATP-induced calcium, Fluo-8 fluorescence. AID 463079, 2010. inhibition, % at 5.6 µM. 0.63% of 330,000 active;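 active means inhibition above that plate's mean sample inhibition plus 3 SD, cut at about 26% in these data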
#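 Assay system: untransfected parental CHO cell line. Also added: ATP agonist challenge. Dosing: one dose, 5.6 µM nominal. Measured by: Fluo-8 fluorescence. Read-out: % inhibition. Benchmarks: ATP wells versus no-ATP DMSO wells. Repeats: no replicates.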
# Hits are given with their value; . = inactive; / = not tested or not shown. Compounds with a hit are over-represented: about 4.5% of the library has one in this group of screens.
SMILES,GPR7 antagonist,OX1R antag-1,TAAR1 antag,OX1R antag-2,TAAR1 agonist,CHO parental Ca
O=C1Nc2ccccc2Nc2ccc([N+](=O)[O-])cc21,.,.,.,.,.,.
O=C(Nc1nnc([C@@H]2C[C@H](O)[C@@H](CO)O2)s1)Nc1ccccc1F,/,/,.,/,.,/
CCCCCCn1cc(CN2CC(N3CCN(Cc4ccccc4F)CC3)CS2(=O)=O)nn1 (centres undefined),/,/,.,/,.,/
Cc1ccc(Oc2ccc(OCC(=O)Nc3ccncc3)cc2)cc1,/,.,.,50,.,58
COc1ccc(S(=O)(=O)N2CCCCC2c2cc(C(=O)N3CCOCC3)no2)cc1 (centres undefined),/,/,.,/,.,/
CCCN1CCCCC(NC(=O)c2ccc(F)c(F)c2)C1=O (centres undefined),/,/,.,/,.,/
CCc1c(C2(O)CCCCC2)[nH]c2ccc(C(F)(F)F)cc12,.,59,.,.,.,40
CC(=O)c1c(C)nc2ccccc2c1N,.,.,.,.,.,.
Cc1ccccc1C(=O)Oc1ccc2ccc(O)cc2c1,.,.,.,.,.,66
CN(Cc1cccnc1)C(=O)c1cc(COc2ccc3c(c2)CCCC3)on1,.,.,.,.,.,40
CCc1ccc(OC)c(S(=O)(=O)Nc2ccc(Cc3ccncc3)cc2)c1,.,.,.,.,.,48.3
c1ccc(OCCOCCN2CCOCC2)cc1,.,.,.,.,.,.
COc1cc(OC)c(-c2c3cc(O)c(=O)cc-3oc3cc(O)c(O)cc23)cc1OC,.,.,71,105,367,74
Fc1ccccc1Cc1noc(CN2CCC(OCc3cccnc3)CC2)n1,.,.,.,.,.,.
O=C(N/N=C/c1ccc([N+](=O)[O-])o1)c1ccc(NS(=O)(=O)c2cccs2)cc1,.,45,.,.,.,.
O=C1CN(C(=O)NCCC(=O)NC2CCCCC2)c2ccccc2N1,.,.,.,.,.,.
O=C(c1cc(Cl)nc2ccccc12)N1CCN(S(=O)(=O)c2cccc(F)c2)CC1,/,.,.,.,.,.
O=S(=O)(Cc1ccc(Cl)cc1)Oc1ccc(Cl)cc1,/,/,55,/,.,/
O=C(OCCNc1nc(-c2ccccc2)nc2ccccc12)c1cccnc1,.,48,.,.,.,.
Nc1nc(N)c(Br)c(Nc2ccc(Cl)c(Cl)c2)n1,/,/,.,/,46.2,/
O=C(O)c1cc2nccc(-c3ccc(F)cc3)n2n1,.,43,.,.,.,.
O=C(COC(=O)CCCOc1ccccc1)NNC(=O)c1ccc([N+](=O)[O-])cc1,.,.,.,.,.,.
CC(C)OP(=O)(Nc1cccc2ccccc12)OC(C)C,.,.,.,.,.,.
Cc1cccc(CCN=c2c([N+](=O)[O-])nn(-c3ccccc3)n2O)c1,.,.,.,.,.,.
CCc1ccc(N(C2C=CS(=O)(=O)C2)S(=O)(=O)c2ccccc2)cc1 (centres undefined),.,.,.,.,.,.
SMILES,GPR7 antagonist,OX1R antag-1,TAAR1 antag,OX1R antag-2,TAAR1 agonist,CHO parental Ca
Cc1nn(-c2ccccc2)c(C)c1NC(=O)COC(=O)c1cccc(OC(F)F)c1,/,.,54.9,.,.,.
CCCn1c(=N)c(C(=O)NCC2CCCO2)cc2c(=O)n3cccc(C)c3nc21 (centres undefined),.,56.0,.,.,.,.
Cc1ccc(CNC(=O)c2nnc(Cc3ccc(Cl)cc3)o2)cc1,.,.,.,.,.,44
COc1ccc(NC(=O)CNC(=O)c2nn(-c3ccc(OC)c(OC)c3)c(=O)c3ccccc23)c(OC)c1,.,.,.,.,.,.
C#CCOc1c(/C=C\c2nc(O)c([N+](=O)[O-])c(=O)[nH]2)cc(Br)cc1OC,.,53,.,.,.,.
CN(c1ccccc1)c1ccc(/C=C/[N+](=O)[O-])cc1,.,.,.,78,.,63
O=C(COc1ccc2ccccc2c1)Nc1ccncc1,.,.,.,53,.,67
Cc1ccc(CNC(=O)C2(C)CCN2C(=O)Cc2ccc(-c3ccccc3)cc2)cc1 (centres undefined),/,/,.,/,.,/
O=C(C1CCN(S(=O)(=O)c2cccc3cccnc23)CC1)N1CCN(c2ccc(Cl)cc2)CC1,17,.,.,.,.,.
O=C(NC1CC1)c1ccc2c(c1)S(=O)(=O)c1cc(Cl)ccc1C2=O,/,.,.,.,.,.
CCN(CCCNC(=O)CC1Oc2ccc(C)cc2NC1=O)Cc1ccccc1 (centres undefined),.,.,.,.,.,.
CCCCNC(=O)C1C2C=CC(C2)C1C(=O)O (centres undefined),.,.,.,.,41.6,.
COc1ccc(CCNC(=O)C2CC3Cn4c(nc5cc(Cl)c(Cl)cc54)C3N2C)cc1 (centres undefined),/,.,.,.,.,.
CCOC(=O)c1nc(Nc2ccc(Nc3ccccc3)cc2)c2ccccc2n1,.,/,63,/,.,/
Cc1ccc(Cl)cc1N1CCN(S(C)(=O)=O)CC1,.,.,.,.,.,.
Cc1ccc(S(=O)(=O)NC(=O)Nc2ccc(N(C)C)cc2)cc1,.,51,.,.,.,.
CN(C)P(=O)(Nc1cccc2ccccc12)Nc1cccc2ccccc12,/,59,.,.,.,.
CCCn1nc(NS(=O)(=O)c2cccc3nonc23)c2cc3cc(C)ccc3nc21,.,.,.,.,.,.
CCOC(=O)c1nn(-c2ccc(Cl)cc2)c(=O)c(C#N)c1C,.,50.3,.,.,.,.
CS(=O)(=O)c1cccc(C(=O)N(CCc2ccccc2)Cc2cccs2)c1,.,.,.,.,38,.
Cc1c(NC(=S)NC(=O)Cc2ccccc2)cccc1C(=O)O,.,.,.,.,.,.
COC(=O)[C@@]1(Cc2ccc(OC)cc2)[C@H]2c3cc(C(=O)N4CCCC4)n(Cc4ccc(C)c(F)c4F)c3C[C@H]2CN1C(=O)c1ccccc1,/,/,.,/,.,/
OC(CNC1Cc2ccccc2C1)COc1ccc(Cl)cc1 (centres undefined),.,.,.,.,.,.
COc1ccccc1C(=O)Nc1ccc(Cc2ccncc2)cc1,.,.,.,.,.,.
CCN=C1SC(C(=O)Nc2cccc(Cl)c2)CC(=O)N1CC (centres undefined),.,.,58.2,.,.,.
Cc1ccc2[nH]c(=O)c(CN(Cc3cccnc3)Cc3nnnn3CC3CCCO3)cc2c1 (centres undefined),.,.,.,.,.,.
CN(C)c1ccc(P(=O)(COc2ccc([N+](=O)[O-])cc2)c2ccc(N(C)C)cc2)cc1,20,.,.,.,.,.
